{"source": "ChEMBL document CHEMBL1833943", "about": "“Synthesis and structure-activity relationships of varied ether linker analogues of the antitubercular drug (6S)-2-nitro-6-{[4-(trifluoromethoxy)benzyl]oxy}-6,7-dihydro-5h-imidazo[2,1-b][1,3]oxazine (PA-824)” (J Med Chem, 2011)", "key": {"[1]": {"tested_on": "Mycobacterium tuberculosis", "assay": "Antituberculosis activity against Mycobacterium tuberculosis H37Rv under anaerobic conditions by fluorescence based low-oxygen-recovery assay", "assay_type": "functional"}, "[2]": {"tested_on": "Mycobacterium tuberculosis", "assay": "Antituberculosis activity against Mycobacterium tuberculosis H37Rv under aerobic conditions by microplate alamar blue assay", "assay_type": "functional"}, "[3]": {"assay": "Aqueous solubility of the compound in water at pH 7 by HPLC analysis", "assay_type": "physicochemical", "outline": "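Solubility measured in water at pH 7 and 20 °C, quantified by HPLC.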"}}, "data": [{"smiles": "O=[N+]([O-])c1cn2c(n1)OC[C@@H](OCCCC#Cc1ccc(-c3ccc(F)cc3)cc1)C2", "values": [{"measurement": "MIC", "setting": "[1]", "result": 1.6, "unit": "µM"}, {"measurement": "MIC", "setting": "[2]", "result": 0.07, "unit": "µM"}]}, {"smiles": "O=[N+]([O-])c1cn2c(n1)OC[C@@H](OCCCC#Cc1ccc(-c3ccc(C(F)(F)F)cc3)cc1)C2", "values": [{"measurement": "MIC", "setting": "[1]", "result": "> 128", "unit": "µM"}, {"measurement": "MIC", "setting": "[2]", "result": 0.085, "unit": "µM"}]}, {"smiles": "O=[N+]([O-])c1cn2c(n1)OC[C@@H](OCCCC#Cc1ccc(-c3ccc(C(F)(F)F)nc3)cc1)C2", "values": [{"measurement": "MIC", "setting": "[1]", "result": 63, "unit": "µM"}, {"measurement": "MIC", "setting": "[2]", "result": 0.11, "unit": "µM"}]}, {"smiles": "O=[N+]([O-])c1cn2c(n1)OC[C@@H](OCCCC#Cc1ccc(-c3ccc(OC(F)F)cc3)cc1)C2", "values": [{"measurement": "MIC", "setting": "[1]", "result": 39, "unit": "µM"}, {"measurement": "MIC", "setting": "[2]", "result": 0.035, "unit": "µM"}]}, {"smiles": "O=[N+]([O-])c1cn2c(n1)OC[C@@H](Oc1cc(-c3ccc(C(F)(F)F)nc3)ncn1)C2", "values": [{"measurement": "MIC", "setting": "[1]", "result": 62, "unit": "µM"}, {"measurement": "MIC", "setting": "[2]", "result": 3, "unit": "µM"}]}, {"smiles": "O=[N+]([O-])c1cn2c(n1)OC[C@@H](Oc1ccc(-c3ccc(F)cc3)cn1)C2", "values": [{"measurement": "MIC", "setting": "[1]", "result": 15, "unit": "µM"}, {"measurement": "MIC", "setting": "[2]", "result": 0.37, "unit": "µM"}]}, {"smiles": "O=[N+]([O-])c1cn2c(n1)OC[C@@H](Oc1ccc(-c3ccc(C(F)(F)F)cc3)cn1)C2", "values": [{"measurement": "MIC", "setting": "[1]", "result": 12, "unit": "µM"}, {"measurement": "MIC", "setting": "[2]", "result": 0.1, "unit": "µM"}]}, {"smiles": "O=[N+]([O-])c1cn2c(n1)OC[C@@H](Oc1ccc(-c3ccc(C(F)(F)F)nc3)cn1)C2", "values": [{"measurement": "MIC", "setting": "[1]", "result": 14, "unit": "µM"}, {"measurement": "MIC", "setting": "[2]", "result": 0.42, "unit": "µM"}]}, {"smiles": "O=[N+]([O-])c1cn2c(n1)OC[C@@H](Oc1ccc(-c3ccc(OC(F)(F)F)cc3)nc1)C2", "values": [{"measurement": "MIC", "setting": "[1]", "result": 1.5, "unit": "µM"}, {"measurement": "solubility", "setting": "[3]", "result": 0.27, "unit": "µg/mL"}, {"measurement": "MIC", "setting": "[2]", "result": 0.14, "unit": "µM"}]}, {"smiles": "O=[N+]([O-])c1cn2c(n1)OC[C@@H](Oc1ccc(-c3ccc(F)cc3)nc1)C2", "values": [{"measurement": "MIC", "setting": "[1]", "result": 5.6, "unit": "µM"}, {"measurement": "MIC", "setting": "[2]", "result": 0.5, "unit": "µM"}]}, {"smiles": "O=[N+]([O-])c1cn2c(n1)OC[C@@H](Oc1ccc(-c3ccc(C(F)(F)F)cc3)nc1)C2", "values": [{"measurement": "MIC", "setting": "[1]", "result": 1.2, "unit": "µM"}, {"measurement": "MIC", "setting": "[2]", "result": 0.78, "unit": "µM"}]}, {"smiles": "O=[N+]([O-])c1cn2c(n1)OC[C@@H](Oc1ccc(-c3ccc(C(F)(F)F)nc3)nc1)C2", "values": [{"measurement": "MIC", "setting": "[1]", "result": 17, "unit": "µM"}, {"measurement": "MIC", "setting": "[2]", "result": 0.45, "unit": "µM"}]}, {"smiles": "O=[N+]([O-])c1cn2c(n1)OC[C@@H](Oc1ncc(-c3ccc(F)cc3)cn1)C2", "values": [{"measurement": "MIC", "setting": "[1]", "result": 7.4, "unit": "µM"}, {"measurement": "MIC", "setting": "[2]", "result": 1.6, "unit": "µM"}]}, {"smiles": "O=[N+]([O-])c1cn2c(n1)OC[C@@H](Oc1ncc(-c3ccc(C(F)(F)F)cc3)cn1)C2", "values": [{"measurement": "MIC", "setting": "[1]", "result": 3, "unit": "µM"}, {"measurement": "MIC", "setting": "[2]", "result": 0.21, "unit": "µM"}]}, {"smiles": "O=[N+]([O-])c1cn2c(n1)OC[C@@H](Oc1ncc(-c3ccc(C(F)(F)F)nc3)cn1)C2", "values": [{"measurement": "MIC", "setting": "[1]", "result": 17, "unit": "µM"}, {"measurement": "MIC", "setting": "[2]", "result": 1.3, "unit": "µM"}]}, {"smiles": "CC(O[C@@H]1COc2nc([N+](=O)[O-])cn2C1)c1ccc(-c2ccc(F)cc2)cc1", "note": "(stereo partly drawn)", "values": [{"measurement": "MIC", "setting": "[1]", "result": 1.3, "unit": "µM"}, {"measurement": "MIC", "setting": "[2]", "result": 0.22, "unit": "µM"}]}, {"smiles": "CC(O[C@@H]1COc2nc([N+](=O)[O-])cn2C1)c1ccc(-c2ccc(C(F)(F)F)cc2)cc1", "note": "(stereo partly drawn)", "values": [{"measurement": "MIC", "setting": "[1]", "result": 2.2, "unit": "µM"}, {"measurement": "MIC", "setting": "[2]", "result": 0.18, "unit": "µM"}]}, {"smiles": "CC(O[C@@H]1COc2nc([N+](=O)[O-])cn2C1)c1ccc(-c2ccc(C(F)(F)F)nc2)cc1", "note": "(stereo partly drawn)", "values": [{"measurement": "MIC", "setting": "[1]", "result": 4.3, "unit": "µM"}, {"measurement": "MIC", "setting": "[2]", "result": 0.39, "unit": "µM"}]}, {"smiles": "O=[N+]([O-])c1cn2c(n1)OC[C@@H](Oc1ccc(-c3ccc(F)cc3)cc1)C2", "values": [{"measurement": "MIC", "setting": "[1]", "result": 1.2, "unit": "µM"}, {"measurement": "MIC", "setting": "[2]", "result": 0.31, "unit": "µM"}]}, {"smiles": "O=[N+]([O-])c1cn2c(n1)OC[C@@H](Oc1ccc(-c3ccc(C(F)(F)F)cc3)cc1)C2", "values": [{"measurement": "MIC", "setting": "[1]", "result": "> 128", "unit": "µM"}, {"measurement": "MIC", "setting": "[2]", "result": 0.39, "unit": "µM"}]}, {"smiles": "O=[N+]([O-])c1cn2c(n1)OC[C@@H](Oc1ccc(-c3ccc(C(F)(F)F)nc3)cc1)C2", "values": [{"measurement": "MIC", "setting": "[1]", "result": 4.1, "unit": "µM"}, {"measurement": "MIC", "setting": "[2]", "result": 0.51, "unit": "µM"}]}, {"smiles": "O=[N+]([O-])c1cn2c(n1)OC[C@@H](Oc1cccc(-c3ccc(OC(F)(F)F)cc3)n1)C2", "values": [{"measurement": "MIC", "setting": "[1]", "result": 3.3, "unit": "µM"}, {"measurement": "solubility", "setting": "[3]", "result": 0.12, "unit": "µg/mL"}, {"measurement": "MIC", "setting": "[2]", "result": 0.24, "unit": "µM"}]}, {"smiles": "O=[N+]([O-])c1cn2c(n1)OC[C@@H](Oc1cccc(-c3ccc(F)cc3)n1)C2", "values": [{"measurement": "MIC", "setting": "[1]", "result": 27, "unit": "µM"}, {"measurement": "MIC", "setting": "[2]", "result": 3.2, "unit": "µM"}]}, {"smiles": "O=[N+]([O-])c1cn2c(n1)OC[C@@H](Oc1cccc(-c3ccc(C(F)(F)F)cc3)n1)C2", "values": [{"measurement": "MIC", "setting": "[1]", "result": 35, "unit": "µM"}, {"measurement": "MIC", "setting": "[2]", "result": 0.55, "unit": "µM"}]}, {"smiles": "O=[N+]([O-])c1cn2c(n1)OC[C@@H](Oc1cccc(-c3ccc(C(F)(F)F)nc3)n1)C2", "values": [{"measurement": "MIC", "setting": "[1]", "result": "> 128", "unit": "µM"}, {"measurement": "MIC", "setting": "[2]", "result": 5.7, "unit": "µM"}]}, {"smiles": "O=[N+]([O-])c1cn2c(n1)OC[C@@H](Oc1cccc(-c3ccc(OC(F)F)cc3)n1)C2", "values": [{"measurement": "MIC", "setting": "[1]", "result": 4.4, "unit": "µM"}, {"measurement": "MIC", "setting": "[2]", "result": 0.52, "unit": "µM"}]}, {"smiles": "O=[N+]([O-])c1cn2c(n1)OC[C@@H](Oc1ccnc(-c3ccc(OC(F)(F)F)cc3)c1)C2", "values": [{"measurement": "MIC", "setting": "[1]", "result": 2.6, "unit": "µM"}, {"measurement": "solubility", "setting": "[3]", "result": 0.53, "unit": "µg/mL"}, {"measurement": "MIC", "setting": "[2]", "result": 0.3, "unit": "µM"}]}, {"smiles": "O=[N+]([O-])c1cn2c(n1)OC[C@@H](Oc1ccnc(-c3ccc(F)cc3)c1)C2", "values": [{"measurement": "MIC", "setting": "[1]", "result": 8.5, "unit": "µM"}, {"measurement": "MIC", "setting": "[2]", "result": 0.67, "unit": "µM"}]}, {"smiles": "O=[N+]([O-])c1cn2c(n1)OC[C@@H](Oc1ccnc(-c3ccc(C(F)(F)F)cc3)c1)C2", "values": [{"measurement": "MIC", "setting": "[1]", "result": "> 128", "unit": "µM"}, {"measurement": "MIC", "setting": "[2]", "result": 0.65, "unit": "µM"}]}, {"smiles": "O=[N+]([O-])c1cn2c(n1)OC[C@@H](Oc1ccnc(-c3ccc(C(F)(F)F)nc3)c1)C2", "values": [{"measurement": "MIC", "setting": "[1]", "result": "> 128", "unit": "µM"}, {"measurement": "MIC", "setting": "[2]", "result": 14, "unit": "µM"}]}, {"smiles": "O=[N+]([O-])c1cn2c(n1)OC[C@@H](Oc1cc(-c3ccc(F)cc3)ccn1)C2", "values": [{"measurement": "MIC", "setting": "[1]", "result": 28, "unit": "µM"}, {"measurement": "MIC", "setting": "[2]", "result": 5.2, "unit": "µM"}]}, {"smiles": "O=[N+]([O-])c1cn2c(n1)OC[C@@H](Oc1cc(-c3ccc(C(F)(F)F)cc3)ccn1)C2", "values": [{"measurement": "MIC", "setting": "[1]", "result": 32, "unit": "µM"}, {"measurement": "MIC", "setting": "[2]", "result": 0.88, "unit": "µM"}]}, {"smiles": "O=[N+]([O-])c1cn2c(n1)OC[C@@H](Oc1cc(-c3ccc(C(F)(F)F)nc3)ccn1)C2", "values": [{"measurement": "MIC", "setting": "[1]", "result": 27, "unit": "µM"}, {"measurement": "MIC", "setting": "[2]", "result": 3, "unit": "µM"}]}, {"smiles": "O=[N+]([O-])c1cn2c(n1)OC[C@@H](Oc1cc(-c3ccc(F)cc3)ncn1)C2", "values": [{"measurement": "MIC", "setting": "[1]", "result": 15, "unit": "µM"}, {"measurement": "MIC", "setting": "[2]", "result": 0.99, "unit": "µM"}]}, {"smiles": "O=[N+]([O-])c1cn2c(n1)OC[C@@H](Oc1cc(-c3ccc(C(F)(F)F)cc3)ncn1)C2", "values": [{"measurement": "MIC", "setting": "[1]", "result": 17, "unit": "µM"}, {"measurement": "MIC", "setting": "[2]", "result": 0.8, "unit": "µM"}]}]}
